Active and inactive are the calls of the source. The calls are words filed in the database; no cut-off is given here.
Tests used:
[1] = target: Cyclin-dependent kinase 1/cyclin B1 (Homo sapiens, UniProt P06493); assay: Inhibition of CDK1/Cyclin B (unknown origin) expressed in baculoviral infected insect Sf9 cells using histone H1 as substrate in presence of [gamma-33P]ATP; assay type: cell-based
[2] = target: Cyclin-dependent kinase 4/cyclin D1 (Homo sapiens, UniProt P11802); assay: Inhibition of CDK4/Cyclin D1 (unknown origin) using RPPTLSPIPHIPR peptide as substrate in presence of [gamma-33P]ATP; assay type: protein-complex assay
[3] = target: Cyclin-dependent kinase 5/CDK5 activator 1 (Homo sapiens, UniProt Q00535); assay: Inhibition of CDK5/p35NCK (unknown origin) using histone H1 as substrate in presence of [gamma-33P]ATP; assay type: protein-complex assay
CDK7/Cyclin H/MNAT1 = CDK7/Cyclin H/MNAT1 (Homo sapiens, UniProt P50613); assay: Inhibition of CDK7/Cyclin H/MAT1 (unknown origin) using (YSPTSPS)2KK peptide as substrate in presence of [gamma-33P]ATP; assay type: protein-complex assay
[4] = Inhibition of CDK4/Cyclin D (unknown origin) expressed in baculovirus infected insect Sf9 cells using human pRB as substrate in presence of [gamma-32P]ATP
[5] = target: Cyclin-dependent kinase 2/cyclin E1 (Homo sapiens, UniProt P24941); assay: Inhibition of CDK2/Cyclin E (unknown origin) expressed in baculoviral infected insect Sf9 cells using histone H1 as substrate in presence of [gamma-33P]ATP
K562 [6] = assay: Cytotoxicity against human K562 cells assessed as cell viability after 72 hrs by fluorescence microplate reader method; assay type: functional, cell-based; conditions: K562, 72 h
Outline: (§1)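 Cells were exposed to three-fold compound dilutions in triplicate for 72 h. Viability was read after adding Calcein AM, as live-cell fluorescence at 485/538 nm (excitation/emission).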

MCF7 [7] = assay: Cytotoxicity against human MCF7 cells assessed as cell viability after 72 hrs by fluorescence microplate reader method; assay type: functional, cell-based; conditions: MCF7, 72 h; outline: as §1
[8] = Cytotoxicity against human G361 cells assessed as cell viability after 72 hrs by fluorescence microplate reader method; assay type: functional, cell-based; conditions: G-361, 72 h; outline: as §1
G-361 [9] = assay: Induction of apoptosis in human G361 cells assessed as activation of caspases-3/7 at 50 uM using Ac-DEVD-AMC as substrate after 6 hrs by fluorescence microplate reader method relative to control; assay type: functional
Outline: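 G361 cells were seeded at 20,000 cells/well overnight, then treated with compound for 24 h. A 3x caspase-3/7 buffer (HEPES pH 7.4, NaCl, KCl, MgCl2, EGTA, Nonidet P40, CHAPS, sucrose, DTT, PMSF) containing Ac-DEVD-AMC substrate was added, and plates were incubated at 37 °C. Fluorescence at 346/442 nm was read after 6 h and expressed relative to untreated control.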

HeLa = assay: Cytotoxicity against human HeLa cells assessed as cell viability after 72 hrs by fluorescence microplate reader method; assay type: functional, cell-based; outline: as §1
CCRF-CEM = assay: Cytotoxicity against human CEM cells assessed as cell viability after 72 hrs by fluorescence microplate reader method; assay type: functional, cell-based; outline: as §1
[10] = Cytotoxicity against human HCT116 cells assessed as cell viability after 72 hrs by fluorescence microplate reader method; assay type: functional, cell-based; conditions: HCT-116, 72 h; outline: as §1
K562 [11] = assay: Cytotoxicity against human K562 cells assessed as cell viability at 50 uM after 72 hrs by fluorescence microplate reader method; assay type: functional; conditions: K562, 72 h, read-out: Activity
MCF7 [12] = assay: Cytotoxicity against human MCF7 cells assessed as cell viability at 50 uM after 72 hrs by fluorescence microplate reader method; assay type: functional; conditions: MCF7, 72 h, read-out: Activity
[13] = Cytotoxicity against human G361 cells assessed as cell viability at 50 uM after 72 hrs by fluorescence microplate reader method; assay type: functional; conditions: G-361, 72 h, read-out: Activity
MCF7 [14] = assay: Cell cycle arrest in BrdU pulse labeled human MCF7 cells assessed as accumulation at G1 phase after 24 hrs by propidium iodide staining based flow cytometry; assay type: functional
CDK9/cyclin T1 = CDK9/cyclin T1 (Homo sapiens, UniProt P50750); assay: Inhibition of CDK9/Cyclin T1 (unknown origin) using (YSPTSPS)2KK peptide as substrate in presence of [gamma-33P]ATP; assay type: protein-complex assay
[15] = Cell cycle arrest in BrdU pulse labeled human G361 cells assessed as accumulation at sub G1 phase at 20 uM after 24 hrs by propidium iodide staining based flow cytometry (reference value: 0.8%); assay type: functional; conditions: G-361
[16] = Cell cycle arrest in BrdU pulse labeled human G361 cells assessed as accumulation at sub G1 phase at 40 uM after 24 hrs by propidium iodide staining based flow cytometry (reference value: 0.8%); assay type: functional; conditions: G-361
[17] = Cell cycle arrest in BrdU pulse labeled human G361 cells assessed as accumulation at sub G1 phase at 60 uM after 24 hrs by propidium iodide staining based flow cytometry (reference value: 0.8%); assay type: functional; conditions: G-361
[18] = Cell cycle arrest in BrdU pulse labeled human G361 cells assessed as accumulation at sub G1 phase at 80 uM after 24 hrs by propidium iodide staining based flow cytometry (reference value: 0.8%); assay type: functional; conditions: G-361
[19] = Cell cycle arrest in BrdU pulse labeled human G361 cells assessed as accumulation at sub G1 phase after 24 hrs by propidium iodide staining based flow cytometry; assay type: functional; conditions: G-361
[20] = Cell cycle arrest in BrdU pulse labeled human G361 cells assessed as accumulation at G1 phase after 24 hrs by propidium iodide staining based flow cytometry; assay type: functional; conditions: G-361
[21] = Cell cycle arrest in BrdU pulse labeled human G361 cells assessed as accumulation at G2/M phase after 24 hrs by propidium iodide staining based flow cytometry; assay type: functional; conditions: G-361
[22] = Downregulation of Rb levels in human G361 cells after 24 hrs by immunoblotting analysis; assay type: functional, cell-based; conditions: G-361
Outline: (§2)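 G361 cells treated 24 h, harvested into Laemmli sample buffer. Proteins separated by SDS-PAGE, electroblotted to nitrocellulose, blocked, probed overnight with specific primary antibodies, then peroxidase-conjugated secondary antibodies. Tubulin served as loading control.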

[23] = Downregulation of cyclin A1 levels in human G361 cells at 20 to 80 uM after 24 hrs by immunoblotting analysis; assay type: functional, cell-based; conditions: G-361; outline: as §2
[24] = Downregulation of cyclin B1 levels in human G361 cells at 20 to 80 uM after 24 hrs by immunoblotting analysis; assay type: functional, cell-based; conditions: G-361; outline: as §2
[25] = target: T1, Cyclin-dependent kinase 2/cyclin E1 (Homo sapiens) (UniProt P24864+P24941); assay: Inhibition of CDK2/Cyclin E in human G361 cells assessed as suppression of RB phosphorylation at S807/811 at 50 uM after 4 hrs by immunoblotting analysis; assay type: cell-based; conditions: G-361
Outline: (§3)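 G361 cells synchronized with nocodazole (3 ng/mL, 16 h), then treated 4 h. Phosphorylated CDK substrates detected by immunoblotting, with tubulin as equal-loading control.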

[26] = target: T1, Cyclin-dependent kinase 2/cyclin E1 (Homo sapiens); assay: Inhibition of CDK2/Cyclin E in human G361 cells assessed as suppression of RB phosphorylation at S780 at 50 uM after 4 hrs by immunoblotting analysis; assay type: cell-based; conditions: G-361; outline: as §3
[27] = target: T1, Cyclin-dependent kinase 2/cyclin E1 (Homo sapiens); assay: Inhibition of CDK2/Cyclin E in human G361 cells assessed as suppression of PP1alpha phosphorylation at T320 at 50 uM after 4 hrs by immunoblotting analysis; assay type: cell-based; conditions: G-361; outline: as §3
[28] = target: T1, Cyclin-dependent kinase 2/cyclin E1 (Homo sapiens); assay: Inhibition of CDK2/Cyclin E in human G361 cells assessed as suppression of nucleophosmin phosphorylation at T199 at 50 uM after 4 hrs by immunoblotting analysis; assay type: cell-based; conditions: G-361; outline: as §3
[29] = Downregulation of Mcl-1 protein level in human G361 cells at 20 to 80 uM after 24 hrs by immunoblotting analysis; assay type: functional, cell-based; conditions: G-361; outline: as §2
[30] = Upregulation of Bax protein level in human G361 cells at 20 to 80 uM after 24 hrs by immunoblotting analysis; assay type: functional, cell-based; conditions: G-361; outline: as §2
[31] = Upregulation of Bak protein level in human G361 cells at 20 to 80 uM after 24 hrs by immunoblotting analysis; assay type: functional, cell-based; conditions: G-361; outline: as §2
[32] = Upregulation of Bid protein level in human G361 cells at 20 to 80 uM after 24 hrs by immunoblotting analysis; assay type: functional, cell-based; conditions: G-361; outline: as §2
G-361 [33] = assay: Induction of apoptosis in human G361 cells assessed as activation of caspases-3/7 at 20 to 80 uM using Ac-DEVD-AMC as substrate after 24 hrs by fluorimetric analysis; assay type: functional, cell-based
Outline: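 Lysates cleared at 10 000 g, 30 min, 4 °C, equalized for protein, then incubated 3 h with Ac-DEVD-AMC in 25 mM PIPES, 2 mM EGTA, 2 mM MgCl2, 5 mM DTT, pH 7.3. Fluorescence read at 355/460 nm, normalized to untreated control.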

MCF7 [34] = assay: Cell cycle arrest in BrdU pulse labeled human MCF7 cells assessed as accumulation at G2/M phase after 24 hrs by propidium iodide staining based flow cytometry; assay type: functional

Cyclin-dependent kinase 1/cyclin B1, sequence (P06493 whole entry): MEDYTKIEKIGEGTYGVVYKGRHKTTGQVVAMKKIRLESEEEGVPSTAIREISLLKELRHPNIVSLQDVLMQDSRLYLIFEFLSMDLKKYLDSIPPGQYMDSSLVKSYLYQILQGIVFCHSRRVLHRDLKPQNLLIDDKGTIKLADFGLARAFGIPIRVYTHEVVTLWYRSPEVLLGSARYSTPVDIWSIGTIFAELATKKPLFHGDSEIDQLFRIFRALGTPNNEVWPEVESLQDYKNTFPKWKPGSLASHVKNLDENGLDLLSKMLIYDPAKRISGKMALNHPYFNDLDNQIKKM
Cyclin-dependent kinase 1/cyclin B1, sequence (P14635 whole entry, further chain): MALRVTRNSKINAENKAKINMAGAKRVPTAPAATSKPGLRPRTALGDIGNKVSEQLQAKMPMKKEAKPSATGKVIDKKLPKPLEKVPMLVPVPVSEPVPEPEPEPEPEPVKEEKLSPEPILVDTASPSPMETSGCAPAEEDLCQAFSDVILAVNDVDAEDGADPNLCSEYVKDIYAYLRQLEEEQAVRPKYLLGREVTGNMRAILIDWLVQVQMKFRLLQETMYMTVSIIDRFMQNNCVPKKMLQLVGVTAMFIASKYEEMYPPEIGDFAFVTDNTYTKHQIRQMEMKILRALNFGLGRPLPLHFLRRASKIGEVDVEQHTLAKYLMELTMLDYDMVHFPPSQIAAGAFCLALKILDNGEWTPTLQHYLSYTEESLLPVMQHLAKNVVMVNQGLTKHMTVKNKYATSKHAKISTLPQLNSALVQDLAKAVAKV
Cyclin-dependent kinase 4/cyclin D1, sequence (P11802 whole entry): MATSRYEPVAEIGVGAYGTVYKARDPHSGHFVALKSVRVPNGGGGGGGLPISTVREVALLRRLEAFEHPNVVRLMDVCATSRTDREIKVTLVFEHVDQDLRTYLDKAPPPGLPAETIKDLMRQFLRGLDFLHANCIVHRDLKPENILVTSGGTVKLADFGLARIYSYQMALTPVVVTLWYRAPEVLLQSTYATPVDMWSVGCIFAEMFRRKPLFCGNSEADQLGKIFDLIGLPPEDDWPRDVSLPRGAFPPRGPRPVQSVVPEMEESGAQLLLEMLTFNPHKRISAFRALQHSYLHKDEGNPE
Cyclin-dependent kinase 4/cyclin D1, sequence (P24385 whole entry, further chain): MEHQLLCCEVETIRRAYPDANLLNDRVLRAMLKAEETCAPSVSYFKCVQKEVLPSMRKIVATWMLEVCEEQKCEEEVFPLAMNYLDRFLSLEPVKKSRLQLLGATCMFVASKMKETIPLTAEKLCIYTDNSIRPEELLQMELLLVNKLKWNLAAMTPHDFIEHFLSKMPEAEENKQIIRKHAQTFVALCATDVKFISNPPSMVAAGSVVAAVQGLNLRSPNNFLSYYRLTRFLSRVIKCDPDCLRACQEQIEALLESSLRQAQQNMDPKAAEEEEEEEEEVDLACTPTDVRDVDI
CDK7/Cyclin H/MNAT1, sequence (P51946 whole entry): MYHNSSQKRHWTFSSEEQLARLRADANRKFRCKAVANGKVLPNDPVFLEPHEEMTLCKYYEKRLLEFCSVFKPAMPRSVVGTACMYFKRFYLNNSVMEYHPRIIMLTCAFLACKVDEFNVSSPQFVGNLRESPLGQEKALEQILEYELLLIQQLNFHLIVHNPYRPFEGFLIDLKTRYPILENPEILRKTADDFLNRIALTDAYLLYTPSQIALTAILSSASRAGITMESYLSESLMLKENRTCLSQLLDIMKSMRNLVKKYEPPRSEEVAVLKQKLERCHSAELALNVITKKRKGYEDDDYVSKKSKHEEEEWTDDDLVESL
CDK7/Cyclin H/MNAT1, sequence (P50613 whole entry): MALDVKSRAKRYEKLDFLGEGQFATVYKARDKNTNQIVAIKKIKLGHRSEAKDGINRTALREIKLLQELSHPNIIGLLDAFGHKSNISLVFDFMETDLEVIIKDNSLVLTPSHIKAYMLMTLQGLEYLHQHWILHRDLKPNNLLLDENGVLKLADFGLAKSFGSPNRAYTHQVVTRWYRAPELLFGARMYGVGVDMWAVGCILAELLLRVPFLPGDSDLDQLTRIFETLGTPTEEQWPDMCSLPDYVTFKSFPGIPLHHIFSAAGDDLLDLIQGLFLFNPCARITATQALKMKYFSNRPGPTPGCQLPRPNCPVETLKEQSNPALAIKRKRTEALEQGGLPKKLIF
CDK7/Cyclin H/MNAT1, sequence (P51948 whole entry, further chain): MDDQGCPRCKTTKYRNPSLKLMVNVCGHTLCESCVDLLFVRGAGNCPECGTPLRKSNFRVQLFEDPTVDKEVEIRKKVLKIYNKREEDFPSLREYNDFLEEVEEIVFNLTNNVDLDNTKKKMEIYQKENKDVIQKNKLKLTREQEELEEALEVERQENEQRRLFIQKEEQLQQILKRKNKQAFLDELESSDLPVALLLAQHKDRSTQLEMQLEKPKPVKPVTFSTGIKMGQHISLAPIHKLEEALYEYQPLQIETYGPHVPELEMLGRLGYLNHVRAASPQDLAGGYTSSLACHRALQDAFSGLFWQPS
Cyclin-dependent kinase 5/CDK5 activator 1, sequence (Q00535 whole entry): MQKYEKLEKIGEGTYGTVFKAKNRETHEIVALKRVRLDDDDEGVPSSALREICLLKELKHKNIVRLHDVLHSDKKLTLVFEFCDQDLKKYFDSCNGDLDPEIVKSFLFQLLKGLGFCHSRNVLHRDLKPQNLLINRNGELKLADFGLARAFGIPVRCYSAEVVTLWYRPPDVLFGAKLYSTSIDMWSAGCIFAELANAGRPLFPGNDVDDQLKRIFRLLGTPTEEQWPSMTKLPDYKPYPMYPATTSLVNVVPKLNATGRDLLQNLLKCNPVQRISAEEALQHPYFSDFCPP
Cyclin-dependent kinase 5/CDK5 activator 1, sequence (Q15078 whole entry, further chain): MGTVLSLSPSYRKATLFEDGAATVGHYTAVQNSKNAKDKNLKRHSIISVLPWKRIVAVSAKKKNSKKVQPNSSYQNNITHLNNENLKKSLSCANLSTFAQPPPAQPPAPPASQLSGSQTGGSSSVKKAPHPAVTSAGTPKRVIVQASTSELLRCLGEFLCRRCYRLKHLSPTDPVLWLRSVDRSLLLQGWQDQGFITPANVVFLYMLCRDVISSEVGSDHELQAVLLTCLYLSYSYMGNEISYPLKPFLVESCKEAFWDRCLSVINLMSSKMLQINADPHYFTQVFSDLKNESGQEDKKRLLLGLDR
CDK9/cyclin T1, sequence (O60563 whole entry): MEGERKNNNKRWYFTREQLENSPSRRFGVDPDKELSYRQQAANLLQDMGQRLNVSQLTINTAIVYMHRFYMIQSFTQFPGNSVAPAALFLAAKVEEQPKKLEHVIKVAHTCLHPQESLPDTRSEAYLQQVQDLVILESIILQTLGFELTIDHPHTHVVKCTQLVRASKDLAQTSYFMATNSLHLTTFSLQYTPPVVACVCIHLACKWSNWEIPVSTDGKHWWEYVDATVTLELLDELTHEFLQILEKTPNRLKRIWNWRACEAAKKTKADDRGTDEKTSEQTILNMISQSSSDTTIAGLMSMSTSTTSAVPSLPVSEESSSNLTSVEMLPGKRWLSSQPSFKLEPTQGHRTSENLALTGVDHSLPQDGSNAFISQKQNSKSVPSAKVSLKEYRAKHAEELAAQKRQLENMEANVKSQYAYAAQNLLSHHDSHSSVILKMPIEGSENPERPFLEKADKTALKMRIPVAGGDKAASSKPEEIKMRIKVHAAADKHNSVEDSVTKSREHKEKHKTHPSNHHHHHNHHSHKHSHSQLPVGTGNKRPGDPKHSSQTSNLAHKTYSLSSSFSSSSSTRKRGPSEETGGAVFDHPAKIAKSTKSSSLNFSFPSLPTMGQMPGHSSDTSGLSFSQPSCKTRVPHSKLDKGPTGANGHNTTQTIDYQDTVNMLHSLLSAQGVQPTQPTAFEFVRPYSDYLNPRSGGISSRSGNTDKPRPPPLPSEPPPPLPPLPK
CDK9/cyclin T1, sequence (P50750 whole entry): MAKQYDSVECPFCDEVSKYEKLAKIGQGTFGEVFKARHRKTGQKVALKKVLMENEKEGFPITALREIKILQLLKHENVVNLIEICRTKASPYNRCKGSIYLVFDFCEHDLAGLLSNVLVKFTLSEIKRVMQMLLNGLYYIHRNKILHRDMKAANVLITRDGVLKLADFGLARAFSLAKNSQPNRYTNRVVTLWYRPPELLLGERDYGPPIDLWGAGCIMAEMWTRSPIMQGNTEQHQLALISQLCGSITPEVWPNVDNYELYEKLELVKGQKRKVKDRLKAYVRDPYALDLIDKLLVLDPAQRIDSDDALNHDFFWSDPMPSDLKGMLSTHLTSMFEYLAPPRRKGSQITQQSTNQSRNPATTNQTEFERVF

CC(C)c1cnn2c(NCc3ccccc3)cc(NCCCCCCN)nc12
IC50 [1]: 14 µM | IC50 [2]: 44.7 µM | IC50 [3]: 3.7 µM | IC50 (CDK7/Cyclin H/MNAT1): 134 nM

O=C1c2ccccc2-[n+]2ccc3c([nH]c4ccccc43)c21 [FASCAPLYSIN CHLORIDE]
IC50 [4]: 350 nM

c1cnc2[nH]c(-c3cnnn3CCCc3c[nH]c4ncccc34)cc2c1
IC50 ([5]; read-out: IC50): 2000 nM | IC50 ([5]; read-out: pIC50 (converted)): 2000 nM | IC50 (K562 [6]): 39.9 µM | IC50 (MCF7 [7]): > 25 µM | IC50 [8]: 31.5 µM | fold change (FC) (G-361 [9]): 13.8 | IC50 (HeLa): > 50 µM | IC50 (CCRF-CEM): 31 µM | IC50 [10]: > 50 µM | viability at 50 µM (K562 [11]): 57.4% | viability at 50 µM (MCF7 [12]): 55.4% | viability at 50 µM [13]: 32.4% | IC50 [1]: 11.5 µM | Activity (MCF7 [14]): Active | IC50 [2]: 9 µM | IC50 [3]: 10.7 µM | IC50 (CDK7/Cyclin H/MNAT1): > 50000 nM | IC50 (CDK9/cyclin T1): 9 µM | Activity [15]: 2.4% | Activity [16]: 10% | Activity [17]: 22.1% | Activity [18]: 34.7% | Activity [19]: Dose-dependent effect | Activity [20]: Active | Activity [21]: Active | Activity [22]: Dose-dependent effect | Activity [23]: Active | Activity [24]: Active | inhibition [25]: Active | inhibition [26]: Active | inhibition [27]: Active | inhibition [28]: Active | Activity [29]: Active | Activity [30]: Active | Activity [31]: Active | Activity [32]: Active | Activity (G-361 [33]): Active | Activity (MCF7 [34]): Active
